Data from ChEMBL document CHEMBL1125085, “Synthesis and anticonvulsant activity of some new 2-substituted 3-aryl-4(3H)-quinazolinones” (J Med Chem, 1990).
Where “and” joins values, the source holds several entries; their conditions need not be identical. Equal values may be shown once.

Legend:
Mus musculus [1] = assay: Rotarod test was used to evaluate neurotoxicity in mice. Toxicity values are reported after 0.5 h.,toxicity at 300 mg/kg; Toxic; assay type: organism-based; parameters: dose 300 mg/kg; conditions: in vivo
Mus musculus [2] = assay: Subcutaneous metrazole (scMet) test was conducted and median effective dose was determined at the time of peak anticonvulsant and sedative effect; assay type: functional; conditions: sc
How it was run: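 Pentylenetetrazol (85 mg/kg in mice, 70 mg/kg in rats) was given subcutaneously in the posterior midline as a 0.5% solution. Compounds were in 30% PEG 400, dosed ip in male Carworth Farms no. 1 mice, or orally in mice and Sprague-Dawley rats. ED50 was read at time of peak effect, using groups of 8–16 animals and ≥3 doses giving 10–90% protection. Probit analysis gave 95% confidence intervals.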

Mus musculus [3] = assay: (§1) Subcutaneous metrazole (scMet) test was conducted after Injecting intraperitoneally at the time of peak anticonvulsant in phase II test; assay type: ADME, organism-based; conditions: ip
How it was run: (§2)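 Phase II testing in male Carworth Farms no. 1 mice, ip dosing in 30% PEG 400 (0.01 mL/g). Groups of 8–16 mice received a range of doses, giving at least three points in 10–90% protection. ED50 with 95% confidence interval was fitted by probit analysis at the time of peak effect. scMet used pentylenetetrazol 85 mg/kg sc.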

Mus musculus [4] = assay: (§3) MES test was performed after Injecting intraperitoneally at the time of peak anticonvulsant effect in phase II test; assay type: ADME, organism-based; conditions: ip; how it was run: as §2
Mus musculus [5] = species: Mus musculus; assay: Anticonvulsant activity was determined by injecting perorally in mice.(scMet) test was conducted; assay type: functional
How it was run: (§4)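 Oral dosing in mice, test solutions in 30% polyethylene glycol 400, 0.01 mL/g body weight. Groups of 8–16 mice received a range of doses until at least three points fell within 10–90% seizure protection.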

Mus musculus [6] = species: Mus musculus; assay: Anticonvulsant activity was determined by injecting perorally in mice. MES test was performed; assay type: functional; how it was run: as §4
Mus musculus [7] = assay: Dose Injected intraperitoneally that causes loss of righting reflex in mice was reported as hypnotic dose (HD).; assay type: functional
How it was run: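 Mice dosed ip after a toxicity profile at TD50, 2× and 4× TD50, observed from 10 min to 24 h. HD50 is the dose causing loss of righting reflex in 50% of mice, with groups of eight mice scored at several times up to 24 h.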

[8] = Dose Injected intraperitoneally that causes death 50% of the mice within 24 hr was reported as lethal dose 50 (LD50).; assay type: organism-based; conditions: mouse, in vivo, ip
Mus musculus [9] = species: Mus musculus; assay: Anticonvulsant activity was determined by injecting perorally in mice. Time taken to reach peak toxicity was reported.; assay type: functional
How it was run: (§5)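 Time of peak effect, in hours, was found separately for anticonvulsant activity and for neurotoxicity. ED50 and TD50 were then determined at those times.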

Mus musculus [10] = species: Mus musculus; assay: Anticonvulsant activity was determined by injecting perorally in mice. Time taken to reach peak activity was reported.; assay type: functional; how it was run: as §5
[11] = Median toxic dose was measured at time of peak neurologic deficit.; assay type: organism-based; conditions: mouse, in vivo
How it was run: (§6)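 Mice dosed ip in 30% PEG 400. Minimal neurotoxicity was scored by rotorod at the time of peak neurologic deficit. Groups of 8–16 mice were used, with at least three points in the 10–90% range, and TD50 with 95% confidence interval was derived by probit analysis.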

Rattus norvegicus [12] = species: Rattus norvegicus; assay: Anticonvulsant activity was determined by injecting perorally in rats. (scMet) test was conducted; assay type: functional
Rattus norvegicus [13] = species: Rattus norvegicus; assay: Anticonvulsant activity was determined by injecting perorally in rats. MES test was performed; assay type: functional
Rattus norvegicus [14] = species: Rattus norvegicus; assay: Anticonvulsant activity was determined by injecting perorally in rats. Time taken to reach peak toxicity was reported.; assay type: organism-based; conditions: in vivo, po; how it was run: as §5
Rattus norvegicus [15] = species: Rattus norvegicus; assay: Anticonvulsant activity was determined by injecting perorally in rats. Time taken to reach peak activity was reported.; assay type: functional; how it was run: as §5
[16] = Neurotoxicity was determined by injecting perorally in rats; assay type: toxicity, organism-based; conditions: rat, in vivo, po
How it was run: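 Rats dosed orally in 30% PEG 400. Neurotoxicity was assessed by positional sense and gait-and-stance tests at the time of peak deficit. TD50 with 95% confidence interval was derived by probit analysis from at least three dose points in the 10–90% range.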

[17] = Protective index is the ratio of TD50 and ED50 values obtained in the maximal electroshock seizure (MES) test.; assay type: functional
How it was run: (§7)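 Protective index = TD50/ED50. Both values are medians from groups of 8–16 animals per dose, with at least three points in the 10–90% effect range, fitted by probit analysis. Each was taken at its own time of peak effect: seizure protection for ED50, neurologic deficit for TD50.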

[18] = Time taken to reach peak activity was reported.; assay type: functional
[19] = Time taken to reach peak toxicity was reported.
Mus musculus [20] = assay: as §1; assay type: functional; how it was run: as §2
Mus musculus [21] = assay: as §3; assay type: functional; conditions: ip; how it was run: as §2
Mus musculus [22] = species: Mus musculus; assay: Anticonvulsant activity was determined by injecting perorally in mice. Maximal electroshock seizure test was performed; assay type: functional; how it was run: as §4
[23] = Dose Injected intraperitoneally that causes death 50% of the mice within 24 hr was reported as lethal dose 50. No deaths among eight test animals at 4000 mg/kg after 24 hr in phase III test; assay type: organism-based; parameters: dose 4000 mg/kg, route intraperitoneal; conditions: mouse, in vivo, ip
Mus musculus [24] = species: Mus musculus; assay: Anticonvulsant activity was determined by injecting perorally in mice. Time taken to reach peak activity was reported; assay type: functional; how it was run: as §5
Mus musculus [25] = species: Mus musculus; assay: Anticonvulsant activity was determined by injecting perorally in mice. Time taken to reach peak toxicity was reported; assay type: organism-based; conditions: in vivo, po; how it was run: as §5
[26] = Median toxic dose was measured at time of peak neurologic deficit in phase II test; assay type: organism-based; conditions: mouse, in vivo; how it was run: as §6
[27] = Neurotoxicity was determined by injecting perorally in mice. Median toxic dose was measured; assay type: toxicity, organism-based; conditions: mouse, in vivo, po
How it was run: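 Mice dosed orally in 30% PEG 400. Neurotoxicity was scored by rotorod at the time of peak neurologic deficit. Groups of 8–16 mice were used, with at least three points in the 10–90% range, and TD50 with 95% confidence interval was derived by probit analysis.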

Rattus norvegicus [28] = species: Rattus norvegicus; assay: Anticonvulsant activity was determined by injecting perorally in rats. Time taken to reach peak toxicity was reported; assay type: organism-based; conditions: in vivo, po; how it was run: as §5
Rattus norvegicus [29] = species: Rattus norvegicus; assay: Anticonvulsant activity was determined by injecting perorally in rats. Time taken to reach peak activity was reported; assay type: functional; how it was run: as §5
[30] = Protective index is the ratio of TD50 and ED50 values obtained in the maximal electroshock seizure (MES) test in phase II test; assay type: functional; how it was run: as §7
[31] = Protective index is the ratio of TD50 and ED50 values obtained in the subcutaneous metrazole (scMet) test in phase II test; assay type: functional; how it was run: as §7
[32] = Time taken to reach peak activity was reported in phase II test; assay type: functional
How it was run: (§8)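 Male Carworth Farms no. 1 mice dosed ip in 30% polyethylene glycol 400 (0.01 mL/g). Seizure protection was tested by MES and by sc pentylenetetrazol (85 mg/kg, 0.5% solution, posterior midline); neurotoxicity was tested on the rotorod. Time of peak effect is given in hours. ED50 and TD50 were determined at that time in groups of 8–16 mice.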

[33] = Time taken to reach peak toxicity was reported in phase II test; how it was run: as §8
[34] = Anticonvulsant activity was determined by injecting perorally in mice. Protective index is the ratio of TD50 and ED50 values obtained in the maximal electroshock seizure (MES) test.; assay type: functional; how it was run: as §7
[35] = Anticonvulsant activity was determined by injecting perorally in mice. Protective index is the ratio of TD50 and ED50 values obtained in the subcutaneous metrazole (scMet) test; assay type: functional; how it was run: as §7
[36] = Anticonvulsant activity was determined by injecting perorally in rats. Protective index is the ratio of TD50 and ED50 values obtained in the maximal electroshock seizure (MES) test.; assay type: functional; how it was run: as §7
[37] = Anticonvulsant activity was determined by injecting perorally in rats. Protective index is the ratio of TD50 and ED50 values obtained in the subcutaneous metrazole (scMet) test; assay type: functional; how it was run: as §7
Mus musculus [38] = assay: Rotarod test was used to evaluate neurotoxicity in mice. Toxicity values are reported after 4.0 hr toxicity at 300 mg/kg; toxic; assay type: organism-based; parameters: dose 300 mg/kg; conditions: in vivo
Mus musculus [39] = assay: Rotarod test was used to evaluate neurotoxicity in mice. Toxicity values are reported after 0.5 hr at 300 mg/kg; Toxic; assay type: organism-based; parameters: dose 300 mg/kg; conditions: in vivo
Mus musculus [40] = species: Mus musculus; assay: Time taken to reach peak activity was reported; assay type: functional; how it was run: as §5
[41] = Median toxic dose was measured at time of peak neurologic deficit; assay type: organism-based; conditions: mouse, in vivo; how it was run: as §6
[42] = Protective index is the ratio of TD50 and ED50 values obtained in the subcutaneous metrazole (scMet) test.; assay type: functional; how it was run: as §7
Mus musculus [43] = assay: Rotarod test was used to evaluate neurotoxicity in mice. Toxicity values are reported after 0.5 h. toxicity at 300 mg/kg; - denotes no activity observed at 300 mg/kg toxic; assay type: organism-based; conditions: in vivo
Mus musculus [44] = assay: Rotarod test was used to evaluate neurotoxicity in mice. Values are reported after 0.5 h, at 300 mg/kg; no activity or toxicity up to 300 mg/kg; assay type: organism-based; conditions: in vivo
Mus musculus [45] = assay: Anticonvulsant activity was determined in Subcutaneous metrazole (scMet) test 0.5 h after administration of 300 mg/kg in (mice/rat); no activity or toxicity up to 300 mg/kg; assay type: functional, organism-based
Mus musculus [46] = assay: Anticonvulsant activity was determined in maximal electroshock seizure test 0.5 h after administration of 300 mg/kg in (mice/rat); no activity or toxicity up to 300 mg/kg; assay type: functional, organism-based
Mus musculus [47] = assay: Subcutaneous metrazole (scMet) test was done, 4.0 hr after administration; no activity or toxicity up to 300 mg/kg; assay type: functional, organism-based; parameters: dose 300 mg/kg
Mus musculus [48] = assay: Anticonvulsant activity was determined in maximal electroshock seizure test 4.0 h after administration of 300 mg/kg in (mice/rat); no activity or toxicity up to 300 mg/kg; assay type: functional, organism-based

## O=C(Cc1nc2ccccc2c(=O)n1-c1ccc(Br)cc1)c1ccncc1
Mus musculus [1]
  Activity: Toxic

## CCC1(c2ccccc2)NC(=O)N(C)C1=O (stereo not given) [MEPHENYTOIN]
Mus musculus [2]
  ED50: 30.5 mg/kg

## O=C(Cc1nc2ccccc2c(=O)n1-c1ccccc1Cl)c1ccncc1
Mus musculus [3]
  ED50: 14.5 mg/kg
Mus musculus [4]
  ED50: 196 mg/kg
Mus musculus [5]
  ED50: 2.53 mg/kg
Mus musculus [6]
  ED50: 14.1 mg/kg
Mus musculus [7]
  HD50: 1181 mg/kg
[8]
  LD50 at 24 h: > 3000 mg/kg
Mus musculus [9]
  TPE: 0.5
Mus musculus [10]
  TPE: 1
[11]
  TD50: 262 mg/kg
Rattus norvegicus [12]
  ED50: 3.09 mg/kg
Rattus norvegicus [13]
  ED50: 1.44 mg/kg
Rattus norvegicus [14]
  TPE: 4 h
Rattus norvegicus [15]
  TPE: 4 h
[16]
  TD50: 2.91 mg/kg
[17]
  PI: 1.3 (2×) and 2
[18]
  TPE: 2.5 h
[19]
  TPE: 2.5 h

## Cc1ccccc1-n1c(CC(=O)c2ccncc2)nc2ccccc2c1=O
Mus musculus [20]
  ED50: 100 mg/kg
Mus musculus [21]
  ED50: 148 mg/kg
Mus musculus [5]
  ED50: 15 mg/kg
Mus musculus [22]
  ED50: 27.1 mg/kg
[23]
  LD50 at 24 h: > 4000 mg/kg
Mus musculus [24]
  TPE: 2 h
Mus musculus [25]
  TPE: 0.5 h
[26]
  TD50: 561 mg/kg
[27]
  TD50: 67.6 mg/kg
Rattus norvegicus [12]
  ED50: 2.57 mg/kg
Rattus norvegicus [13]
  ED50: 1.73 mg/kg
Rattus norvegicus [28]
  TPE: 4 h
[16]
  TD50: 2.89 mg/kg
Rattus norvegicus [29]
  TPE: 4 h
[30]
  PI: 3.8
[31]
  PI: 5.6
[32]
  TPE: 2 h
[33]
  TPE: 2 h
[34]
  PI: 2.5
[35]
  PI: 4.5
[36]
  PI: 1.7
[37]
  PI: 1.1

## O=C(Cc1nc2ccccc2c(=O)n1-c1ccccc1Br)c1ccncc1
Mus musculus [38]
  Activity: Toxic
Mus musculus [39]
  Activity: Toxic
Mus musculus [20]
  ED50: 19 mg/kg
Mus musculus [21]
  ED50: 136 mg/kg
Mus musculus [40]
  TPE: 1 h
[41]
  TD50: > 2000 mg/kg
[17]
  PI: > 14.7
[42]
  PI: >105

## O=C(Cc1nc2ccccc2c(=O)n1-c1ccccc1Cl)c1cccnc1
Mus musculus [43]
  Activity: Toxic

## Cc1ccc(-n2c(CC(=O)c3cccnc3)nc3ccccc3c2=O)cc1
Mus musculus [44]
  Activity: No activity or toxicity up to 300 mg/kg
Mus musculus [45]
  Activity: No activity or toxicity up to 300 mg/kg
Mus musculus [46]
  Activity: No activity or toxicity up to 300 mg/kg
Mus musculus [47]
  Activity: No activity or toxicity up to 300 mg/kg
Mus musculus [48]
  Activity: No activity or toxicity up to 300 mg/kg
